ChEMBL document CHEMBL4196163, “In Silico Identification of Piperidinyl-amine Derivatives as Novel Dual Binders of Oncogene c-myc/c-Kit G-quadruplexes” (ACS Med Chem Lett, 2018)
Calls of active or inactive are those of the source. The calls are words filed in the database; no cut-off is given here.

Columns and labels:
[1] = tested on: Quadruplex DNA; assay: Stabilization of 5'-biotinylated c-Kit G-quadruplex DNA (unknown origin) by surface plasmon resonance assay; assay type: nucleic-acid assay
[2] = tested on: Quadruplex DNA; assay: Binding affinity to 5'-Dabcyl/3'-FM labeled c-myc G-quadruplex DNA (unknown origin) assessed as change in melting temperature at 20 uM by fluorescence assay; assay type: nucleic-acid assay
Procedure, shortened: (§1)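 Fluorescence melting of end-labelled oligonucleotides matching the c-myc and c-Kit G4 sequences used in the virtual screen. Melting profiles were recorded with and without increasing ligand concentrations.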

[3] = tested on: dsDNA; assay: Binding affinity to double stranded DNA (unknown origin) assessed as change in melting temperature at 20 uM by fluorescence assay; assay type: nucleic-acid assay
[4] = tested on: Quadruplex DNA; assay: Binding affinity to 5'-Dabcyl/3'-FM labeled c-Kit G-quadruplex DNA (unknown origin) assessed as change in melting temperature at 20 uM by fluorescence assay; assay type: nucleic-acid assay; procedure, shortened: as §1
[5] = tested on: HGC-27; assay: Cytotoxicity against human HGC27 cells assessed as reduction in cell viability after 72 hrs by Alamar blue assay; assay type: functional, cell-based; settings: for IC50: HGC-27, 72 h
Procedure, shortened: (§2)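 Cells were exposed to the compound for 72 h, and viability was read by Alamar Blue. IC50 values were taken from dose-response curves, with linear regression coefficients (R2) reported.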

[6] = tested on: Quadruplex DNA; assay: Stabilization of c-myc G-quadruplex DNA (unknown origin) by circular dichroism method; assay type: nucleic-acid assay
[7] = (§3) Cytotoxicity against human HMC-1.2 cells assessed as reduction in cell viability after 72 hrs by Alamar blue assay; assay type: functional, cell-based; procedure, shortened: as §2
[8] = species on record: Homo sapiens; assay: as §3; assay type: functional, cell-based; procedure, shortened: as §2
[9] = target: Quadruplex DNA; assay: Stabilization of c-Kit G-quadruplex DNA (unknown origin) by circular dichroism method; assay type: nucleic-acid assay

| Activity [1] | ΔTm [2] [°C] | Activity [3] | ΔTm [4] [°C] | Activity [6] | Kd [9] [µM] | ΔTm [3] [°C] | Activity [9] | SMILES | Activity [5] | IC50 [5] [µM] | IC50 [7] [µM] | Activity [8] |
| --- | --- | --- | --- | --- | --- | --- | --- | --- | --- | --- | --- | --- |
| Dose-dependent effect | 5.4 | inactive | 3.2 | Active | 18 | – | – | CCOc1cc(CNCC2CCNCC2)ccc1OCc1ccc(Cl)cc1 | Dose-dependent effect | 2.37 | 2.56 | Dose-dependent effect |
| – | 0.6 | inactive | 0.1 | – | – | – | – | CC(C)(N)C(=O)NC1CCN(C(=O)Cn2ccc3ccncc32)CC1 | – | – | – | – |
| – | 2 | – | 3 | Active | – | 1.5 | Active | Cc1cc(-c2ccc(CNCC3CCNCC3)o2)ccc1Br | Dose-dependent effect | 2.55 | 2.56 | Dose-dependent effect |
| – | 0.1 | inactive | 0.3 | – | – | – | – | CC(C)CC(N)C(=O)NC1CCN(C(=O)Cn2ccc3ccncc32)CC1 (stereo not drawn) | – | – | – | – |
| Dose-dependent effect | 1.3 | inactive | 2.3 | Active | – | – | Active | Cc1ccc(COc2ccc(CNCC3CCNCC3)cc2)cc1 | Dose-dependent effect | 4.22 | 4 | Dose-dependent effect |
| – | 0.4 | inactive | 1.1 | – | – | – | – | CCn1cc(C(NC(=O)CCCN)c2ccc(F)cc2)c2ccncc21 (stereo not drawn) | – | – | – | – |
